# pIC50: −log10 of the molar value. “Also recorded” adds a separate entry of the source.
# How the values were obtained:
# [1] = Stability at room temperature; type: physicochemical; details: for stability at room temperature: 1H NMR in deuterated DMSO up to 3 weeks, HPLC and LCMS in tris buffer
# [2] = Stability in biological media by HPLC; type: physicochemical; details: DMEM and RPMI-1640 without serum, 10 μM, 1% DMSO, 37 °C, 1, 3, 5, 7 days
# Outline: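 A 1 mM DMSO stock from fresh powder was diluted into serum-free DMEM or RPMI (10 μM final, 1% DMSO), with 5 replicates per medium, and kept at 37 °C. Vials were removed on days 1, 3, 5 and 7, chilled to 0 °C on ice and analysed at once by HPLC. Conditions: C18, 5 μm, 4.6×150 mm, isocratic 35% or 50% CH3CN/water with 0.1% TFA depending on compound, 1 ml/min, 30 min. Peak area was plotted against day.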
# [3] = target: T1, trypsin-like (T-L) activity of the proteasome (Oryctolagus cuniculus, UniProt G1SWK8); assay: In vitro T-L proteasome inhibition, fluorogenic assay; type: biochemical, rabbit; details: read-out: T-L inhibition at 10 μM (cells printed ND)
# T1 sequence (G1SWK8 1-271): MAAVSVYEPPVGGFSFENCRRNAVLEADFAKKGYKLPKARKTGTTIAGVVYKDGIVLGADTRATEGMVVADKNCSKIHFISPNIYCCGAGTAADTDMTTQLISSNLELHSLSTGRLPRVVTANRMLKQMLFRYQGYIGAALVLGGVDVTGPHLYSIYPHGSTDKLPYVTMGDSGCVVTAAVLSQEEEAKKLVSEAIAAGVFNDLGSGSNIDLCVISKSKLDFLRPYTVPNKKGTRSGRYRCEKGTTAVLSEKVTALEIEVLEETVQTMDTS
# [4] = tested on: rabbit 20S proteasome CT-L activity; assay: Dialysis using purified rabbit 20S proteasome; type: biochemical; details: for mode of CT-L proteasome inhibition (reversible or irreversible): concluded from dialysis; for recovery of CT-L activity during dialysis: dialysis up to 18 h at 4 °C
# Outline: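 Test compound at 10 μM, or 0.1% DMSO vehicle, was added to rabbit 20S proteasome (1.5 nM final) in 50 mM Tris-HCl pH 7.6 and held 30 min at room temperature. The mixture was dialysed (3,500 MWCO) against assay buffer at 4 °C and sampled at 0, 0.5, 1, 4, 8 and 18 h. CT-L activity was assayed per the earlier method and normalised to the DMSO control.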
# [5] = target: T2, chymotrypsin-like (CT-L) activity of the 20S proteasome (Oryctolagus cuniculus, UniProt G1T4Q9); assay: In vitro CT-L proteasome inhibition, fluorogenic assay; type: biochemical, rabbit; details: for pIC50: CT-L inhibitory activity IC50, in vitro
# T2 sequence (G1T4Q9 60-263): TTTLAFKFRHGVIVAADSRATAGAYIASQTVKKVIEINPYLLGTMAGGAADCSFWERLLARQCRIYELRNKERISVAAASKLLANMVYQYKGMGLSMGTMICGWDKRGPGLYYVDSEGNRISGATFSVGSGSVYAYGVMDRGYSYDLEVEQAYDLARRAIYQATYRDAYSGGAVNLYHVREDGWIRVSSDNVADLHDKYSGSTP
# [6] = tested on: ubiquitinated cellular proteins in MDA-MB-468 cells; assay: Ubiquitination by Western blot analysis; type: cell-based, human; details: MDA-MB-468, 11 hours, various concentrations
structure (smiles),measurement,setting,value
"O=C(O)CSc1cc(NS(=O)(=O)c2cccs2)c2ccccc2c1O [Compound 1, 2-(1-Hydroxy-4-(thiophene-2-sulfonamido)naphthalen-2-ylthio)acetic acid]",stability at room temperature,[1],stable at room temperature for up to two weeks
same,impurities (oxidized material) after 2 weeks,"[1]; room temperature, after 2 weeks",3–5%
same,stability in biological media (HPLC peak area),[2],stable up to 7 days at 37 °C
same,inhibition at 10 µM,[3],< 70%
same,mode of CT-L proteasome inhibition (reversible or irreversible),[4],irreversibly; also recorded: irreversible
same,recovery of CT-L activity during dialysis,[4],did not show any recovery
"O=C(O)CCSc1cc(NS(=O)(=O)c2cccs2)c2ccccc2c1O [Compound 11d, 3-(1-Hydroxy-4-(thiophene-2-sulfonamido)naphthalen-2-ylthio)propanoic acid]",fold decreased potency (CT-L),"[5]; extended side chain, compared with compound 1",2 fold
"O=S(=O)(Nc1cc(Sc2nnn[nH]2)c(O)c2ccccc12)c1cccs1 [Compound 15d, N-(3-(1H-tetrazol-5-ylthio)-4-hydroxynaphthalen-1-yl)thiophene-2-sulfonamide]",selectivity CT-L versus T-L (in words),[5]; in vitro,more selective for T-L over CT-L
"O=S(=O)(Nc1cc(Sc2nnn[nH]2)c(O)c2ccccc12)c1ccc(-c2ccccc2)cc1 [Compound 15e, N-(3-(1H-tetrazol-5-ylthio)-4-hydroxynaphthalen-1-yl)biphenyl-4-sulfonamide]",pIC50,[5],~6.70
same,fold improved CT-L inhibitory activity,[5]; compared with compound 1,up to 20 fold
"O=S(=O)(Nc1cc(Sc2nnn[nH]2)c(O)c2ccccc12)c1ccc(-c2ccccc2)s1 [Compound 15f, N-(3-(1H-tetrazol-5-ylthio)-4-hydroxynaphthalen-1-yl)-5-phenylthiophene-2-sulfonamide]",stability at room temperature,[1],stable at room temperature for up to two weeks
same,pIC50,[5],~6.70
same,fold improved CT-L inhibitory activity,[5]; compared with compound 1,up to 20 fold
"O=S(=O)(Nc1cc(Sc2nnn[nH]2)c(O)c2ccccc12)c1ccc(C2CCCCC2)cc1 [Compound 15h, N-(3-(1H-tetrazol-5-ylthio)-4-hydroxynaphthalen-1-yl)-4-cyclohexylbenzenesulfonamide]",pIC50,[5],~6.70
same,fold improved CT-L inhibitory activity,[5]; compared with compound 1,up to 20 fold
"O=S(=O)(Nc1cc(Sc2nnn[nH]2)c(O)c2ccccc12)c1ccc(-c2ccc(F)cc2)cc1 [Compound 15j, N-(3-(1H-tetrazol-5-ylthio)-4-hydroxynaphthalen-1-yl)-4′-fluorobiphenyl-4-sulfonamide]",pIC50,[5],~6.70
same,fold improved CT-L inhibitory activity,[5]; compared with compound 1,up to 20 fold
"O=S(=O)(Nc1cc(Sc2nnn[nH]2)c(O)c2ccccc12)c1ccc(Oc2ccccc2)cc1 [Compound 15k, N-(3-(1H-tetrazol-5-ylthio)-4-hydroxynaphthalen-1-yl)-4-phenoxybenzenesulfonamide]",stability in biological media (HPLC peak area),[2],stable up to 7 days at 37 °C
same,fold improved CT-L inhibitory activity,[5]; compared with compound 1,up to 20 fold
"O=C(O)CSc1ccc(NS(=O)(=O)c2cccs2)c2ccccc12 [Compound 23, 2-(4-(Thiophene-2-sulfonamido)naphthalen-1-ylthio)acetic acid]",pIC50,[5],< 4.00
O=S(=O)(Nc1cc(Sc2nnc[nH]2)c(O)c2ccccc12)c1ccc(-c2ccccc2)cc1 [Compound 25],stability at room temperature,[1],stable at room temperature for up to two weeks
"O=S(=O)(Nc1cc(Sc2ncn[nH]2)c(O)c2ccccc12)c1ccc(-c2ccc(F)cc2)cc1 [Compound 27, N-(3-(1H-1,2,4-triazol-3-ylthio)-4-hydroxynaphthalen-1-yl)-4′-fluorobiphenyl-4-sulfonamide]",fold improved CT-L inhibitory activity,[5]; compared with compound 1,up to 20 fold
"O=S(=O)(Nc1cc(Sc2ncn[nH]2)c(O)c2ccccc12)c1ccc(Oc2ccccc2)cc1 [Compound 29, N-(3-(1H-1,2,4-triazol-3-ylthio)-4-hydroxynaphthalen-1-yl)-4-phenoxybenzenesulfonamide]",fold improved CT-L inhibitory activity,[5]; compared with compound 1,up to 20 fold
same,selectivity for CT-L over T-L activity,[5]; in vitro,28 fold
"O=S(=O)(Nc1cc(Sc2nnn[nH]2)c(O)c2ccccc12)c1ccc(Cl)cc1 [Compound 35, N-(3-(1H-tetrazol-5-ylthio)-4-hydroxynaphthalen-1-yl)-4-chlorobenzenesulfonamide]",selectivity CT-L versus T-L (in words),[5]; in vitro,equipotent against CT-L and T-L activities
"O=S(=O)(Nc1cc(Sc2nnn[nH]2)c(O)c2ccccc12)c1ccc(Cl)c(Cl)c1 [Compound 36, N-(3-(1H-tetrazol-5-ylthio)-4-hydroxynaphthalen-1-yl)-3,4-dichlorobenzenesulfonamide]",selectivity CT-L versus T-L (in words),[5]; in vitro,equipotent against CT-L and T-L activities
"O=S(=O)(Nc1cc(Sc2nnn[nH]2)c(O)c2ccccc12)c1ccc(-c2ccc(C(F)(F)F)cc2)cc1 [Compound 39, N-(3-(1H-tetrazol-5-ylthio)-4-hydroxynaphthalen-1-yl)-4′-(trifluoromethyl)biphenyl-4-sulfonamide]",stability in biological media (HPLC peak area),[2],stable up to 7 days at 37 °C
same,ubiquitination / accumulation of ubiquitinated cellular proteins,[6],concentration-dependent increase in ubiquitination; also recorded: induced the accumulation of ubiquitinated cellular proteins
same,mode of CT-L proteasome inhibition (reversible or irreversible),[4],irreversibly; also recorded: irreversible
same,recovery of CT-L activity during dialysis,[4],did not show any recovery
